Test results from ChEMBL document CHEMBL4706680, “Small-Molecule HSP27 Inhibitor Abolishes Androgen Receptors in Glioblastoma” (J Med Chem, 2021).
pIC50: −log10 of the molar value. The source made the active and inactive calls. The calls are words filed in the database; no cut-off is given here.

Experiments:
[1] = target: Heat shock protein beta-1 (Homo sapiens) (UniProt P04792); test: Inhibition of HSP27 in human T98G cells assessed as AR accumulation in nucleus at 100 nM incubated for 12 hrs in presence of DHT by immunofluorescence analysis; format: cell-based
Method in brief: (§1)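 T98G cells on coverslips, 24 h after seeding, were treated 12 h with 100 nM, DHT 10 nM, or both. Cells were fixed in 4% paraformaldehyde, permeabilized with 0.1% Triton X-100 and blocked with 1% BSA. They were stained 1 h each with AR and HSP27 primary and fluorescent secondary antibodies, with DAPI for nuclei.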

U-87 MG [2] = test: Antitumor activity against human U87 cells xenografted in NCR nude mouse assessed as reduction in tumor size at 20 mg/kg, ip administered thrice weekly for 14 days by vernier caliper method; format: functional, organism-based; settings: U-87MG ATCC, time 14.0 day
Method in brief: (§2)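 Male NCRNU nude mice, 5–6 weeks, 5 × 10^6 U87 cells in PBS injected subcutaneously into left and right flank (n = 4 mice, 8 tumors per group). Dosing began near 50 mm3: 20 mg/kg in PBS IP or oral, three times weekly for 14 days, vehicle DMSO. Calipers three times weekly, V = 2/3·d1·d2²; tumors weighed after CO2 euthanasia.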

[3] = Toxicity in CD1 mouse assessed as acute pain at 80 mg/kg/day, ip administered thrice weekly and measured at day 10; format: organism-based; settings: in vivo, 72 h, time 3 day
Method in brief: (§3)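 Male CD-1 mice, four per group, given 80 mg/kg in PBS IP three times weekly; vehicle DMSO. Mice were euthanized when toxicity signs appeared, otherwise at day 10. Body weight was recorded at first and last dosing days. Non-fasted cardiac blood was taken after euthanasia for an automated hematology analyzer.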

[4] = target: Heat shock protein beta-1 (Homo sapiens) (UniProt P04792); test: Inhibition of HSP27 in human T98G cells assessed as reduction in AR-V7 expression by Western blot analysis; format: cell-based; settings: dose 25-100 nM
Method in brief: (§4)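 Cells were treated in six-well plates (with or without MG132 where stated), then lysed in RIPA with protease inhibitors. 50 μg protein was run on 10% SDS-PAGE and transferred to PVDF. Membranes were blocked in 5% milk/TBS-T, probed with AR or AR-V7 antibodies overnight at 4 °C, and detected by chemiluminescence. Densitometry was used; n = 3.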

T98G [5] = test: Antiproliferative activity against human T98G cells overexpressing AR assessed as reduction in cell viability incubated for 48 hrs by MTT assay; format: functional, cell-based
Method in brief: (§5)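 MTT assay; 3000 cells/well in RPMI 1640 or DMEM with 10% FBS, seeded 24 h, then exposed 48 h to a range of concentrations in DMSO (final ≤0.1%); vehicle controls. MTT 1 mg/mL for 2 h at 37 °C, dye dissolved in DMSO, absorbance 570 nm; eight replicates; IC50 by nonlinear regression.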

T98G [6] = test: Downregulation of PSA mRNA expression in human T98G cells at 25 nM incubated for 12 hrs by qRT-PCR analysis; format: functional, cell-based
Method in brief: (§6)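 T98G and U87 cells, 2 × 10^5 per well, adhered overnight and were treated at 25 nM for 12 h. RNA was extracted with RiboZol and DNase I-treated. AR, PSA and NKX3.1 were measured by real-time PCR, normalized to 18S by 2−ΔΔCt, three replicates per cDNA.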

[7] = target: Heat shock protein beta-1 (Homo sapiens) (UniProt P04792); test: Inhibition of HSP27 in human T98G cells assessed as reduction in AR-V7 expression level at 50 to 100 nM in presence of MG132 by Western blot analysis; format: cell-based; settings: dose 50-100 nM; method in brief: as §4
[8] = Toxicity in CD1 mouse assessed as decrease in body weight at 80 mg/kg/day, ip administered thrice weekly and observed at day 5 to 7; format: organism-based; settings: in vivo, 72 h, time 3 day; method in brief: as §3
T98G [9] = test: Downregulation of NKX3.1 mRNA expression in human T98G cells at 25 nM incubated for 12 hrs by qRT-PCR analysis; format: functional, cell-based; method in brief: as §6
A 172 = test: Antiproliferative activity against human A 172 cells assessed as reduction in cell viability incubated for 48 hrs by MTT assay; format: functional, cell-based; settings: A 172, 48 h; method in brief: as §5
[10] = target: Heat shock protein beta-1 (Homo sapiens) (UniProt P04792); test: Inhibition of HSP27 in human U87 cells assessed as reduction in AR expression level at 50 to 100 nM by Western blot analysis; format: cell-based; settings: dose 50-100 nM; method in brief: as §4
[11] = target: Heat shock protein beta-1 (Homo sapiens) (UniProt P04792); test: Inhibition of HSP27 in human T98G cells assessed as reduction in AR expression level at 100 nM incubated for 12 hrs by immunofluorescence analysis; format: cell-based; method in brief: as §1
[12] = target: Heat shock protein beta-1 (Homo sapiens) (UniProt P04792); test: Inhibition of HSP27 in human T98G cells assessed as downregulation of androgen receptor by Western blot analysis; format: cell-based; settings: dose 25-100 nM; method in brief: as §4
[13] = target: Heat shock protein beta-1 (Homo sapiens) (UniProt P04792); test: Inhibition of HSP27 in human T98G cells assessed as reduction in wild type AR expression level at 50 to 100 nM in presence of MG132 by Western blot analysis; format: cell-based; settings: dose 50-100 nM; method in brief: as §4
U-87 MG [14] = test: Antiproliferative activity against human U87 cells assessed as reduction in cell viability incubated for 48 hrs by MTT assay; format: functional, cell-based, U-87MG ATCC; method in brief: as §5
[15] = Toxicity in CD1 mouse assessed as decrease in body weight at 80 mg/kg/day, ip administered thrice weekly and measured at day 10; format: organism-based; settings: in vivo, 72 h, time 3 day; method in brief: as §3
[16] = target: Heat shock protein beta-1 (Homo sapiens) (UniProt P04792); test: Inhibition of HSP27 in human U87 cells assessed as reduction in AR expression level at 50 to 100 nM in presence of MG132 by Western blot analysis; format: cell-based; settings: dose 50-100 nM; method in brief: as §4
U-87MG ATCC = test: Downregulation of PSA mRNA expression in human U87 cells at 25 nM incubated for 12 hrs by qRT-PCR analysis; format: functional, cell-based; method in brief: as §6
[17] = Toxicity in NCR nude mouse xenografted with human U87 cells assessed as change in body weight at 20 mg/kg, po administered thrice weekly for 14 days; format: organism-based; settings: in vivo, 336 h, time 14 day
Method in brief: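 Male NCRNU nude mice, 5–6 weeks old, were given 5 × 10^6 U87 cells in 100 μL sterile PBS, injected subcutaneously into the left and right flanks. Dosing was 20 mg/kg in PBS, three times weekly for 14 days, with a DMSO vehicle group. Body weight was recorded three times weekly. Results are mean ± SD, n = 4 mice per group.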

U-87 MG [18] = test: Antitumor activity against human U87 cells xenografted in nude mouse assessed as reduction in tumor weight at 20 mg/kg, ip administered thrice weekly for 14 days by vernier caliper method; format: functional, organism-based; settings: U-87MG ATCC, time 14.0 day; method in brief: as §2
Bos taurus = species on record: Bos taurus; test: Inhibition of bovine brain tubulin polymerization measured every 1 min for 45 mins in presence of GTP by microplate reader analysis; settings: dose 1-1000 nM
Method in brief: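 MAP-rich bovine brain tubulin, 2 mg/mL, in 80 mM PIPES pH 6.9, 2 mM MgCl2, 0.5 mM EGTA, 5% glycerol with a range of concentrations in DMSO at 37 °C. Polymerization was started with GTP (100 mM stock, 1 μL). A340 was read each minute for 45 min; three independent experiments, analysed at end reading.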

Sequence of Heat shock protein beta-1 (Homo sapiens) (P04792 whole entry): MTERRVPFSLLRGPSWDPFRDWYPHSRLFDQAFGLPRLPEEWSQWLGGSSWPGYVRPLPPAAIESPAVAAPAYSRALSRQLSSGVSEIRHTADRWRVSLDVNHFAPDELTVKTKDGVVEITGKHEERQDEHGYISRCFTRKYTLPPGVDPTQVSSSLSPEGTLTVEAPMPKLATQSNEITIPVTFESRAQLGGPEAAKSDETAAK

- inhibition [1]: inactive
- inhibition [4]: Dose-dependent effect
- inhibition [7]: inactive
- inhibition [10]: Active
- inhibition [11]: Active
- inhibition [12]: Dose-dependent effect
- inhibition [13]: inactive
- pIC50 (U-87 MG [14]): 8.32
- inhibition [16]: inactive
- inhibition (Bos taurus): Dose-dependent effect
SMILES: COc1ccc(C(=O)Nc2ccc(NS(C)(=O)=O)c(OCc3cc(OC)ccc3OC)c2)cc1
- Activity (U-87 MG [2]): Active
- Activity [3]: Non-Toxic
- pIC50 (T98G [5]): 8.70
- inhibition (T98G [6]): Active
- Activity [8]: Non-Toxic
- inhibition (T98G [9]): Active
- pIC50 (A 172): 8.20
- Activity [15]: Non-Toxic
- inhibition (U-87MG ATCC): Active
- Activity [17]: Non-Toxic
- Activity (U-87 MG [18]): Active
